ChEMBL document CHEMBL4033789, “Discovery of a New Four-Leaf Clover-Like Ligand as a Potent c-MYC Transcription Inhibitor Specifically Targeting the Promoter G-Quadruplex” (J Med Chem, 2018)
pIC50, pKd: −log10 of the molar value. Active and inactive are the calls of the source. The calls are words filed in the database; no cut-off is given here.

How the values were obtained:
[1] = Cytotoxicity against mouse primary mesangial cells assessed as reduction in cell viability after 24 hrs by MTT assay; assay type: cell-based
Procedure, shortened: (§1)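 Cells seeded at 5.0×10^3 per well, exposed to compound for 24 h; MTT (2.5 mg/mL) added for 4 h, formazan dissolved in DMSO, OD read at 570 nm. Triplicate; IC50 from curves of mean OD against concentration.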

[2] = test system: SiHa; assay: Antiproliferative activity against human SiHa cells assessed as reduction in colony formation at 0.5 uM measured on day 8 by crystal violet-staining based assay; assay type: functional, cell-based
Procedure, shortened: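 Cells seeded at 300 per well in six-well plates, exposed to compound at 37 °C, 5% CO2, with drug-containing medium replaced every 2 days; after 8 days of culture, colonies fixed with methanol and stained with crystal violet.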

[3] = test system: Mus musculus; assay: Toxicity in nude BALB/c mouse xenografted with human SiHa cells assessed as signs of pain at 5 to 20 mg/kg, ip administered every other day for 24 days; assay type: organism-based; settings: in vivo, 576 h
[4] = Stabilization of antiparallel HRAS G-quadruplex DNA (unknown origin) assessed as effect on melting temperature at 15 uM by circular dichroism spectroscopic assay; assay type: ADME
Procedure, shortened: (§2)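 CD melting of 3 µM annealed G-quadruplex with or without 15 µM ligand in 10 mM Tris-HCl pH 7.2 with 2 mM KCl (50 mM KCl for htg22 and HRAS); read every 5 °C over 25–95 °C, heating 1 °C/min.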

[5] = Binding affinity to c-KIT1 promoter G-quadruplex DNA (unknown origin) after 1 min by fluorescence titration method; assay type: ADME
Procedure, shortened: (§3)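 Oligonucleotide stock added stepwise to fixed-concentration compound in 10 mM Tris-HCl pH 7.2, 100 mM KCl; equilibrated ≥1 min after each addition, emission read with excitation at 350 nm. KD from fitting titration data to the Benesi–Hildebrand equation; 1:1 stoichiometry checked by Job plot.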

[6] = test system: SiHa; assay: Induction of cell cycle arrest in human SiHa cells assessed as accumulation at G0/G1 phase up to 5 uM after 12 hrs by propidium iodide-staining based FACS analysis (reference value: 61%); assay type: functional
Procedure, shortened: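 SiHa cells treated 12 h, fixed in 70% ethanol at 4 °C overnight, stained with 50 µg/mL PI plus 75 KU/mL RNase A in PBS for 30 min in the dark at room temperature; flow cytometry, 1.6×10^4 events per sample, cell cycle distribution analyzed.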

[7] = organism: Homo sapiens; assay: Stabilization of c-Myc G-quadruplex DNA in human SiHa cells assessed as decrease in c-Myc protein expression at 1.25 to 5 uM after 24 hrs by Western blot method; assay type: cell-based
Procedure, shortened: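 SiHa cells (2.0×10^5) exposed 24 h, lysed at 4 °C; 30 µg protein per lane on 10% SDS-PAGE, transferred to nitrocellulose, milk-blocked, primary antibody overnight at 4 °C, HRP secondary 2 h at room temperature.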

[8] = test system: SiHa; assay: Induction of cell cycle arrest in human SiHa cells assessed as upregulation of p15 protein levels after 24 hrs by Western blot analysis; assay type: functional, cell-based
Procedure, shortened: (§4)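 SiHa cells (2.0×10^5 per well) treated 24 h, lysed at 4 °C for 30 min, supernatant cleared at 15,000 rpm; protein measured by BCA, 30 µg resolved on 10% SDS-PAGE, transferred to nitrocellulose, blocked in 5% milk/TBS-Tween 1 h, primary antibodies overnight at 4 °C, HRP secondaries 2 h at room temperature.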

[9] = Stabilization of HRAS G-quadruplex DNA in human SiHa cells assessed as effect on HRAS mRNA level at 1.25 to 5 uM fter 6 hrs by RT-PCR method; assay type: ADME, cell-based
Procedure, shortened: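 SiHa cells (2.0×10^5 per well) treated 6 h; total RNA (2 µg) reverse-transcribed with oligo dT18 and M-MLV at 42 °C for 1 h, 85 °C for 5 min; PCR: 95 °C 5 min, then 30 cycles of 95 °C 30 s, 58 °C 30 s, 72 °C 40 s; products checked on agarose gel.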

[10] = test system: SiHa; assay: Induction of cell cycle arrest in human SiHa cells assessed as downregulation of Cyclin D1 protein levels after 24 hrs by Western blot analysis; assay type: functional, cell-based; procedure, shortened: as §4
[11] = test system: U2OS; assay: Cytotoxicity against human U2OS cells assessed as reduction in cell viability after 24 hrs by MTT assay; assay type: functional, cell-based; procedure, shortened: as §1
[12] = test system: SiHa; assay: Antitumor activity against human SiHa cells xenografted in nude BALB/c mouse assessed as tumor growth inhibition at 20 mg,kg, ip administered every other day for 24 days; assay type: functional
Procedure, shortened: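 BALB/c nude mice (5 weeks old) given 1×10^7 SiHa cells subcutaneously in right flank; at ~50 mm3 tumor volume, randomized (10 per group) and dosed intraperitoneally every other day for 24 days; controls got equal-volume saline. Caliper volume as 1/2 × length × width2; tumors weighed at end; inhibition rate = (1 − mean treated tumor weight/mean control tumor weight) × 100%.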

[13] = test system: SiHa; assay: Induction of apoptosis in human SiHa cells after 24 hrs by Annexin V-FITC/propidium iodide-staining based flow cytometric analysis; assay type: functional, cell-based
[14] = organism: Homo sapiens; assay: Stabilization of c-Myc promoter G-quadruplex DNA in human CA46 cells assessed as effect on exon 2 transcriptional level at 1.25 to 5 uM after 6 hrs by RT-PCR analysis; assay type: cell-based
Procedure, shortened: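 RAJI and CA46 cells treated 6 h over a concentration range; total RNA reverse-transcribed (oligo dT18, M-MLV, 42 °C 1 h then 85 °C 5 min); exon 1 and exon 2 amplified by real-time PCR with exon-specific primers, products run on 1% agarose gel; three repeats.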

[15] = Stabilization of c-Myc mutant promoter DNA (unknown origin) transfected in human SiHa cells assessed as reduction in gene transcription at 1.25 to 2.5 uM after 24 hrs by dual-luciferase reporter gene assay; assay type: cell-based
Procedure, shortened: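 SiHa cells transfected with psiCHECK2 carrying wild-type or mutant c-MYC promoter driving Renilla luciferase, firefly luciferase on same plasmid; compound added 4 h post-transfection, incubated further at 37 °C; Renilla signal normalized to firefly; three repeats, mean ± SEM.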

[16] = Stabilization of c-Kit1 promoter G-quadruplex DNA (unknown origin) assessed as effect on melting temperature at 15 uM by circular dichroism spectroscopic assay; assay type: ADME; procedure, shortened: as §2
[17] = Binding affinity to KRAS promoter G-quadruplex DNA (unknown origin) after 1 min by fluorescence titration method; assay type: ADME; procedure, shortened: as §3
[18] = test system: SiHa; assay: Cytotoxicity against human SiHa cells assessed as reduction in cell viability after 24 hrs by MTT assay; assay type: functional, cell-based; procedure, shortened: as §1
[19] = test system: Mus musculus; assay: Toxicity in nude BALB/c mouse xenografted with human SiHa cells assessed as body weight reduction at 5 to 20 mg/kg, ip administered every other day for 24 days; assay type: organism-based; settings: in vivo, 576 h
Procedure, shortened: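 BALB/c nude mice, 5 weeks old, implanted subcutaneously in right flank with 1×10^7 SiHa cells; at ~50 mm3 tumor, 10 per group dosed ip every other day for 24 days, saline control; body weight measured daily, viscera weighed at sacrifice; mean ± SEM, Student's t test versus saline.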

[20] = Binding affinity to 1 uM PDGFA promoter G-quadruplex DNA (unknown origin) at 1 uM after 1 min by fluorescence spectroscopic analysis; assay type: ADME
Procedure, shortened: (§5)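 Fluorescence emission spectra of 1 µM compound mixed with 1 µM pre-annealed oligonucleotide (G-quadruplexes folded in 100 mM KCl by heating to 95 °C for 5 min, slow cooling), in Tris-HCl buffer.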

[21] = Binding affinity to 1 uM c-MYC promoter G-quadruplex pu22 DNA (unknown origin) at 1 uM after 1 min by fluorescence spectroscopic analysis; procedure, shortened: as §5

SMILES: CCn1c2ccccc2c2cc(-c3nc(-c4ccc(N5CCN(C)CC5)cc4)c(-c4ccc(N5CCN(C)CC5)cc4)n3-c3ccc(OC)cc3)ccc21
- pIC50 [1]: 4.81
- Activity [2]: Active
- Activity [3]: Non-Toxic
- Activity [4]: Not Active
- pKd [5]: 6.10
- Activity [6]: 70%
- Activity [7]: Active
- Activity [8]: Dose-dependent effect
- Activity [9]: Not Active
- Activity [10]: Dose-dependent effect
- pIC50 [11]: 5.17
- TGI [12]: 69%
- Activity [13]: Dose-dependent effect
- Activity [14]: inactive
- Activity [15]: inactive
- Activity [16]: Not Active
- pKd [17]: 6.00
- pIC50 [18]: 5.48
- Activity [19]: Non-Toxic
- Activity [20]: Not Active
- Activity [21]: Active
